High-throughput results deposited in PubChem by Sanford-Burnham Center for Chemical Genomics.
In the library only some 3% were active in any assay of this set; here they are far more common.
Apaf-1 inh: human Apaf-1 inhibition. O14727. reconstituted apoptosome caspase-3 activity, DEVD-Rh110 fluorescence. inhibition, % at 20 µM. 330,000 tested, 0.71% active. AID 489030; active = inhibition of at least 40% at 20 µM
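System: Apoptosome proteins | Medium: Hepes pH 7.5 with detergent and BSA | Also added: Cytochrome c trigger plus (Z-DEVD)2-Rh110 caspase-3 substrate | Incubation: 30 min compound preincubation, 50 min activation, room temperature | Detection: Rhodamine 110 fluorescence at Ex 480/Em 540 nm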
UBC13 inh: human UBC13 polyubiquitination inhibition; P61088; UBC13 polyubiquitin chain formation, TR-FRET; inhibition, % at 20 µM; 330,000 tested, 0.47% active; AID 485273; in the data active = inhibition above about 45%, passing the limit was not always enough
Target sequence (P61088 whole entry, looked up): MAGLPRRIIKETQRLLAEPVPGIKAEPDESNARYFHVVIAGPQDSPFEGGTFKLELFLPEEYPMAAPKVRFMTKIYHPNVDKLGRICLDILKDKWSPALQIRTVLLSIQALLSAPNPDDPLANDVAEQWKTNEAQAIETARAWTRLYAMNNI
SENP8 block-1: SENP8 (human) protease inhibition. recombinant SENP8, Nedd8 substrate fluorescence. inhibition, % at 20 µM. 360,000 tested, 0.64% active; in the data active = inhibition mostly above about 40%, no sharp cut-off; inactive = mostly below about 27%
Target sequence (Q96LD8 whole entry, looked up): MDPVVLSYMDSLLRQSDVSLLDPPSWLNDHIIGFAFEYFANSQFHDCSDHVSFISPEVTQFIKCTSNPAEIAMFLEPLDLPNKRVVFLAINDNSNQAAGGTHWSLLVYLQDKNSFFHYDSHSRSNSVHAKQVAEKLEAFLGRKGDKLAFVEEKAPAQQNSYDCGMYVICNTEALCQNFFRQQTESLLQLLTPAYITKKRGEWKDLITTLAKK
SENP6 inh: inhibitors of human SENP6 protease | Recombinant SENP6 catalytic domain, aminoluciferin luminescence | inhibition, % at 10 µM | 330,000 tested, 1.8% active | AID 2599;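 active = inhibition above about 50% at the single tested dose, limit read from the data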
SENP7 inh: SENP7 protease inhibition; AID 434973; 330,000 tested, 1.5% active; inhibition, % at 5 µM; Q9BQF6; recombinant SENP7, Z-RLRGG-aminoluciferin luminescence, 40 min;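 active = inhibition above about 50% at the single test dose, limit read from the data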
SENP8 block-2: SENP8 protease inhibition | Q96LD8 | purified SENP8, Z-RLRGG-aminoluciferin cleavage, luminescence | inhibition, % at 10 µM | 330,000 tested, 1.2% active; in the data active = inhibition above about 50%
SENP8 confirm: confirmation of human SENP8 protease inhibitors; inhibition, % at 12.5 µM; 6,200 tested, 40% active; shares compounds with SENP7 inh; Recombinant SENP8, Z-RLRGG-aminoluciferin luminescence, 60 min;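 active = mean inhibition across replicates above about 50%, limit read from the data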
SENP6 conf: human SENP6 inhibition, confirmed; shares compounds with SENP7 inh; recombinant SENP6, Z-RLRGG-aminoluciferin luminescence; inhibition, % at 12.5 µM; 6,200 tested, 58% active; AID 488915
SENP7 confirm: human SENP7 inhibition, confirmed; recombinant SENP7, Z-RLRGG-aminoluciferin luminescence, 40 min; 6,200 tested, 69% active; inhibition, % at 12.5 µM; shares compounds with SENP7 inh
Casp3 SENP sel: inhibits human caspase-3 in SENP selectivity test. shares compounds with SENP7 inh. purified caspase-3, Z-DEVD-aminoluciferin luminescence, 60 min. inhibition, % at 12.5 µM. 6,200 tested, 60% active. AID 488918;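 active = mean inhibition above about 50%, limit read from the data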
Target sequence (P42574 28-227 limits assumed): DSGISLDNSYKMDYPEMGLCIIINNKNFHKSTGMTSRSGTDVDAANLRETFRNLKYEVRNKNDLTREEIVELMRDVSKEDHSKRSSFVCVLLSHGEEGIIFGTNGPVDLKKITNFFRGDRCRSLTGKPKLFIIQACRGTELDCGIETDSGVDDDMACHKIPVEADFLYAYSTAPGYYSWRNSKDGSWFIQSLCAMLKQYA
SENP luc ctr: luminescence interference (SENP counter-screen). shares compounds with SENP7 inh. Pre-incubated SENP8/Z-RLRGG-aminoluciferin, luciferase luminescence interference. inhibition, % at 12.5 µM. 6,200 tested, 39% active;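 active = mean inhibition above about 50% when retested at one dose, limit read from the data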
Hits are given with their value; - = inactive; . = not tested or not shown.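 Rule for the calls, unless noted: active = mean inhibition above about 50% in the one-dose retest (limit read from the data); inactive = the rest.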

SMILES | Apaf-1 inh | UBC13 inh | SENP8 block-1 | SENP6 inh | SENP7 inh | SENP8 block-2 | SENP8 confirm | SENP6 conf | SENP7 confirm | Casp3 SENP sel | SENP luc ctr
COc1n[nH]c(C(=O)Nc2cc(Cl)ccc2Cl)c1[N+](=O)[O-] | - | - | - | 55 | - | - | - | - | - | - | -
N/C(=N\OC(=O)c1ccco1)c1ccccc1 | - | - | - | 88 | 81 | 82 | 74 | 75 | 95 | 90 | 76
COc1ccc2[nH]c(-c3ccc(C)cc3)cc(=O)c2c1 | - | - | - | 81 | 73 | 77 | 51 | 81 | 95 | 92 | -
CCCCCc1ccc(-c2ccc(OC)cc2)nc1 | - | - | - | 52 | - | - | - | - | 64 | - | -
CC(=O)Nc1cccc(NC(=O)c2cc3ccccc3o2)c1 | - | - | - | 84 | 84 | 62 | 79 | 78 | 95 | 88 | 83
COc1ccc(CCN(C)C(=O)COC(=O)/C=C/c2ccc(C)o2)cc1OC | - | - | - | - | - | - | . | . | . | . | .
O=C(Nc1ccccc1)c1cc2ccc3ccccc3c2s1 | - | - | - | - | 69.3 | - | - | - | - | - | -
COc1ccc(C(C)=O)cc1Cn1c(C)c(C(=O)NCc2ccc3c(c2)OCO3)sc1=O | . | . | - | . | . | . | . | . | . | . | .
Cc1ccc(-c2ccc(CCC(=O)O)o2)cc1 | - | - | - | 58 | - | - | 74 | 70 | 86 | 61 | 76
CC(=O)c1ccc(OC(=O)c2ccc(-n3nc(C)cc3C)cc2)cc1 | - | - | - | - | - | - | . | . | . | . | .
CN(C)c1ccc(N=Nc2ccc(C(=O)O)cc2)cc1 | - | - | - | 93 | 87 | 86 | 89 | 91 | 101 | 73 | 58
CN(C)c1ccc(NC(=O)C[n+]2ccccc2)cc1 | - | - | - | - | - | - | . | . | . | . | .
Fc1ccccc1COc1ccc(C(=S)N2CCCC2)cc1 | - | - | - | 58 | - | 64 | - | - | 60 | - | -
CCCCc1cc(=O)oc2cc(C)cc(OCC(=O)Nc3ccccn3)c12 | - | - | - | 53 | - | - | - | - | 68 | 76 | 53
COC(=O)c1c[nH]c(=S)n1Cc1ccccc1 | . | . | - | . | . | . | . | . | . | . | .
Cc1ccccc1NCc1nc2ccccc2n1C | - | - | - | 85 | 86 | 78 | 83 | 84 | 98 | 93 | 56
COc1ccc([C@H]2C[C@@H](O)[C@H](n3cc(C4CC4)nn3)CN2CC2CCCCC2)cc1 | . | . | - | . | . | . | . | . | . | . | .
Cc1ccc(NC(=O)C2CC(O)CN2C(=O)OCc2ccccc2)cc1C (centres undefined) | - | - | - | - | - | - | . | . | . | . | .
COc1ccc(CC(=O)NC(C)c2nnc(SCC(=O)c3ccc(OC)cc3)n2C)cc1 (centres undefined) | - | - | - | - | - | - | . | . | . | . | .
CC(C)N(Cc1cc2ccccc2[nH]c1=O)C(=O)c1ccco1 | - | - | - | - | - | - | . | . | . | . | .
Cc1cc(=O)oc(C)c1C(=O)Nc1ccc2ncccc2c1 | - | - | - | - | - | - | . | . | . | . | .
O=C(O/N=C1\CCCc2ccccc21)c1cccs1 | - | - | - | 88.2 | 91.3 | 85.8 | - | 94.2 | 101.3 | 90.1 | -
O=C(O)CCC(=O)Nc1nc2nccc(-c3ccccc3)n2n1 | - | - | - | - | - | - | . | . | . | . | .
CC(C)=CC(=O)Nc1ccc(Br)cc1 | - | - | - | - | 54 | - | - | - | 83 | 61 | 60
Cc1ccc(Nc2nc(-c3cccs3)cs2)nc1 | - | - | - | 93.2 | - | 91.3 | - | 97.8 | 101.9 | 85.2 | 67.5
SMILES | Apaf-1 inh | UBC13 inh | SENP8 block-1 | SENP6 inh | SENP7 inh | SENP8 block-2 | SENP8 confirm | SENP6 conf | SENP7 confirm | Casp3 SENP sel | SENP luc ctr
O=[N+]([O-])c1cc(S(=O)(=O)N2CCCC2)ccc1NN=C1CCCCC1 | - | - | - | - | - | - | . | . | . | . | .
Cc1ccc(N(CC(=O)NCc2ccc(F)cc2)C(=O)c2csnn2)cc1C | - | - | - | - | - | - | . | . | . | . | .
N/C(=N\OC(=O)c1cccs1)c1ccccc1 | - | - | - | - | 99.0 | 91.3 | 92.7 | 95.0 | 100.7 | 97.1 | 93.3
Cc1ccccc1NC(=O)c1ccc(NC(=O)C2CC(=O)OC23CCCCC3)cc1 (centres undefined) | . | . | - | . | . | . | . | . | . | . | .
COc1ccc(CNC(=O)c2noc(C)c2[N+](=O)[O-])cc1 | - | - | - | - | - | - | . | . | . | . | .
COc1ccc(-c2cc(=Nc3ccc(C(=O)O)cc3)c3cc(C)ccc3o2)cc1 | - | - | - | 66 | 89 | 79 | - | 81 | 93 | 84 | 64
CS(=O)(=O)c1ccc2nc(NC(=O)c3cccc([N+](=O)[O-])c3)sc2c1 | - | - | - | 94.5 | 96.6 | 95.4 | 98.1 | 98.7 | 102.5 | 97.0 | 78.1
COc1ccc(C)c2sc(=NC(=O)c3cccc(N4C(=O)CCC4=O)c3)n(C)c12 | - | - | - | 51 | 78 | - | - | - | - | - | -
COc1ccc(C(=O)NC(=O)Nc2cc(C)ccn2)cc1 | - | - | - | 82.9 | - | 79.3 | 77.6 | 77.8 | 93.8 | 92.4 | 68.4
O/C(=C\c1ccc2ccccc2n1)c1ccncc1 | - | - | - | 98 | 97 | 90 | 94 | 94 | 102 | 97 | 94
Cc1nc(C(F)(F)F)ccc1C(=O)N1CCC1(C)C(=O)NS(=O)(=O)c1ccc2c(c1)CCO2 (centres undefined) | . | . | - | . | . | . | . | . | . | . | .
O=S(=O)(NCc1nnnn1-c1ccc(F)cc1)c1ccc(F)cc1 | . | . | - | . | . | . | . | . | . | . | .
COc1ccc(-c2cc3nc(CCl)[nH]c(=O)c3s2)cc1 | - | - | - | 93.9 | 58.9 | 82.7 | 65.8 | 90.6 | 70.3 | 82.0 | -
COc1ccccc1NC(=O)NC1(C(=O)NCC2CCCO2)CCCCC1 (centres undefined) | - | - | - | - | - | - | . | . | . | . | .
Clc1cc(Cl)c(OCc2nc(-c3ccccn3)no2)cc1Cl | - | - | - | 60.7 | 81.1 | 80.8 | - | - | 96.1 | 51.9 | -
CSc1nnc(-c2ccccc2Cl)o1 | - | - | - | - | - | - | . | . | . | . | .
COc1cc(NC(=O)c2cccc(Br)c2)nc(OC)n1 | - | - | - | 54 | - | - | - | - | 68 | - | -
Cc1c(Cc2ccccc2)c(=O)n2c([nH]c3ccccc32)c1C#N | - | - | - | 52 | - | - | - | - | - | - | -
N/C(=N\OC(=O)c1cccc(Br)c1)c1ccc(Br)cc1 | - | - | - | - | - | - | . | . | . | . | .
CN(Cc1cccc(F)c1)C(=O)CNS(=O)(=O)c1ccc2ccccc2c1 | - | - | - | - | - | - | . | . | . | . | .
CC(OC(=O)C1CCCC1)C(=O)Nc1ncc(Cl)cc1Cl (centres undefined) | - | - | - | - | - | - | . | . | . | . | .
COc1cc(OC)c2c(c1)O/C(=C\c1ccccc1)C2=O | - | - | - | 68 | 54 | 57 | 72 | 68 | 83 | - | 72
